# Experimental data as given in ChEMBL document CHEMBL1148752, “Dopamine/serotonin receptor ligands. 16.(1) Expanding dibenz[d,g]azecines to 11- and 12-membered homologues. Interaction with dopamine D(1)-D(5) receptors” (J Med Chem, 2007).
# Legend:
# D(1A) dopamine receptor = D(1A) dopamine receptor (Homo sapiens, UniProt P21728); assay: Displacement of [3H]SCH 23390 from human dopamine D1 receptor
# In short: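 Competition binding at cloned human receptors of the D1 family with [3H]SCH 23390 as radioligand; test ligand displacement expressed as Ki.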
# D(2) dopamine receptor = D(2) dopamine receptor (Homo sapiens, UniProt P14416); assay: Displacement of [3H]spiperone from human dopamine D2L receptor expressed in HEK293 cells; format: cell-based
# In short: (§1)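 Competition binding at cloned human receptors of the D2 family with [3H]spiperone as radioligand; test ligand displacement expressed as Ki.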
# D(3) dopamine receptor = D(3) dopamine receptor (Homo sapiens, UniProt P35462); assay: Displacement of [3H]spiperone from human dopamine D3 receptor expressed in CHO cells; format: cell-based; in short: as §1
# D(4) dopamine receptor = target: T1, D(4) dopamine receptor (Homo sapiens, UniProt P21917); assay: Displacement of [3H]spiperone from human dopamine D4.4 receptor expressed in CHO cells; format: cell-based; in short: as §1
# T1 sequence (P21917 whole entry): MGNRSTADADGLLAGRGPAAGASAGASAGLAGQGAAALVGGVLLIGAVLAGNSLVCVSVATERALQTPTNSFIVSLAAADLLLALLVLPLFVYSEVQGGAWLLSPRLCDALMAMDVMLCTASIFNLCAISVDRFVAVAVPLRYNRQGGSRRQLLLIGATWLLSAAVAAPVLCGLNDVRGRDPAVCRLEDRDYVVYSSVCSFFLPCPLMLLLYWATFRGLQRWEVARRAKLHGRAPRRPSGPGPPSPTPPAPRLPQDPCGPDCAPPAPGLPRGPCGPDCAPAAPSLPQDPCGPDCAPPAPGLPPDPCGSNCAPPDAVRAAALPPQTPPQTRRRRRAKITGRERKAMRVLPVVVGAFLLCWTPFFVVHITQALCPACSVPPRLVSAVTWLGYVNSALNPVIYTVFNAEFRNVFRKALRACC
# D(1B) dopamine receptor = D(1B) dopamine receptor (Homo sapiens, UniProt P21918); assay: Displacement of [3H]SCH 23390 from human dopamine D5 receptor expressed in HEK293 cells; format: cell-based
# D(1B) dopamine receptor, sequence (P21918 whole entry): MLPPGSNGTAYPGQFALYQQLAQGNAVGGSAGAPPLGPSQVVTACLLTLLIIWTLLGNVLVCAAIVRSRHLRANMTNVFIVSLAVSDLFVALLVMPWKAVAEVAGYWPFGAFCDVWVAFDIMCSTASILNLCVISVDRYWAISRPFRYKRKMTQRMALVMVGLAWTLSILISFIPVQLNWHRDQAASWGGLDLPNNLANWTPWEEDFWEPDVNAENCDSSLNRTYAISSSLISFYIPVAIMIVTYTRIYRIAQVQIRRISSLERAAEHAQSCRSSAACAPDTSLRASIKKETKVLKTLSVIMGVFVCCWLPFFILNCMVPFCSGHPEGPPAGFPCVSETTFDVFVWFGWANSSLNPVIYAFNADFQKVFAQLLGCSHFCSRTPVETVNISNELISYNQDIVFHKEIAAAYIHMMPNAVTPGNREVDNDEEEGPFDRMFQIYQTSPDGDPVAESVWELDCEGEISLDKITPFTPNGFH
# D(2) dopamine receptor, sequence (P14416 whole entry): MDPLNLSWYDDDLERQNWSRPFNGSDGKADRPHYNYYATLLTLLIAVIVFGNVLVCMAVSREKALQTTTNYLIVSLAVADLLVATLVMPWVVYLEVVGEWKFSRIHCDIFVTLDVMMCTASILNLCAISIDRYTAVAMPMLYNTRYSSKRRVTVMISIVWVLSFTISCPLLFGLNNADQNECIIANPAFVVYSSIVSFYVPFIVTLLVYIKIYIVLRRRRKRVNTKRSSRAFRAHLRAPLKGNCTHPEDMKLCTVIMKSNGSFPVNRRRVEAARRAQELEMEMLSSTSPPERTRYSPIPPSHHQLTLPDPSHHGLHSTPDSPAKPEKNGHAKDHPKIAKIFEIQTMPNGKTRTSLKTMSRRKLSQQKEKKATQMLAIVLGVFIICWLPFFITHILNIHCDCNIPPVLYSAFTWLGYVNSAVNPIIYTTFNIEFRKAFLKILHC
# D(3) dopamine receptor, sequence (P35462 whole entry): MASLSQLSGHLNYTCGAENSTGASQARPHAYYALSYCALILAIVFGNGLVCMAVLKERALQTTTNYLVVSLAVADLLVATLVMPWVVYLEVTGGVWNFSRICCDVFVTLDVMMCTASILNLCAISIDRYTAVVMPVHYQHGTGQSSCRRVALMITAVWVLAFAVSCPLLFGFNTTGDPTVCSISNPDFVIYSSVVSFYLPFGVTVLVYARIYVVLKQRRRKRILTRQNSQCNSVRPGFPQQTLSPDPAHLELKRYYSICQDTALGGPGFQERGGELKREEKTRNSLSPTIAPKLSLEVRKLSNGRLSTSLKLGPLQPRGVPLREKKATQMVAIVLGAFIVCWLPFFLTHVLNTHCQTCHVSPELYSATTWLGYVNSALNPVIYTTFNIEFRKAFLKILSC
# D(1A) dopamine receptor, sequence (P21728 whole entry): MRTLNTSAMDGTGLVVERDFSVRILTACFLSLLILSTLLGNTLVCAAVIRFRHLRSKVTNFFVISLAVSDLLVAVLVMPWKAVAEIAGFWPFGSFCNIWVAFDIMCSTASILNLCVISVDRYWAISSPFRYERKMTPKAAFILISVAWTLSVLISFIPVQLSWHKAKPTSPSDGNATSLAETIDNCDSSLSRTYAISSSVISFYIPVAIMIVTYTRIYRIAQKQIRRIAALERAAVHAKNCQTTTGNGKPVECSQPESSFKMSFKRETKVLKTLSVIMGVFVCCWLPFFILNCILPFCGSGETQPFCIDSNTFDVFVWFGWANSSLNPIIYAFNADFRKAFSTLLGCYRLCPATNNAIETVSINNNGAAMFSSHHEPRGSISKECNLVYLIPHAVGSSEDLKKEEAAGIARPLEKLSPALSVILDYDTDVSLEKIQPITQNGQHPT
SMILES,Ki (D(1A) dopamine receptor),Ki (D(2) dopamine receptor),Ki (D(3) dopamine receptor),Ki (D(4) dopamine receptor),Ki (D(1B) dopamine receptor)
CN1CCCc2ccccc2Cc2ccc(O)cc2CCC1,83 nM,382 nM,3960 nM,422 nM,95 nM
COc1cc2c(cc1Cl)CCN1CCCc3ccccc3C21 (stereo unspecified),> 10000 nM,> 10000 nM,> 10000 nM,> 10000 nM,> 10000 nM
Oc1ccc2c(c1)CCCNCCc1ccccc1C2,291 nM,857 nM,6900 nM,4260 nM,314 nM
COc1ccc(CCN2CCCc3ccccc3C2)cc1Cl,> 10000 nM,> 10000 nM,> 10000 nM,> 10000 nM,> 10000 nM
COc1cc2c(cc1OC)Cc1ccccc1CCCN(C)CC2,579 nM,1030 nM,14800 nM,5050 nM,510 nM
COc1ccc2c(c1)CCCN1CCCc3ccccc3C21 (stereo unspecified),> 10000 nM,> 10000 nM,> 10000 nM,> 10000 nM,> 10000 nM

# Results, then the compound that gave them:
Ki (D(1A) dopamine receptor),Ki (D(2) dopamine receptor),Ki (D(3) dopamine receptor),Ki (D(4) dopamine receptor),Ki (D(1B) dopamine receptor),SMILES
3.2 nM,74 nM,100 nM,60.1 nM,9.8 nM,CN1CCCc2ccccc2Cc2ccc(O)cc2CC1
23.5 nM,172 nM,1350 nM,2870 nM,53 nM,COc1ccc2c(c1)CCCN(C)CCCc1ccccc1C2
137 nM,1400 nM,23900 nM,2760 nM,75 nM,COc1ccc2c(c1)Cc1ccccc1CCCN(C)CC2
18.5 nM,87 nM,507 nM,271 nM,4.6 nM,COc1ccc2c(c1)CCN(C)CCCc1ccccc1C2
,,,,54 nM,COc1ccc2c(c1)CCN(C)CCc1ccccc1C2
13.9 nM,518 nM,6120 nM,2260 nM,17 nM,CN1CCCc2cc(O)ccc2Cc2ccccc2CC1
29.4 nM,25 nM,3140 nM,1100 nM,55 nM,COc1ccc2c(c1)CCCN(C)CCc1ccccc1C2
70 nM,63 nM,776 nM,3750 nM,69 nM,CN1CCCc2ccccc2Cc2cc(O)ccc2CC1
